Measurements from ChEMBL document CHEMBL4673252, “Discovery and Early Clinical Development of Isobutyl 1-[8-Methoxy-5-(1-oxo-3H-isobenzofuran-5-yl)-[1,2,4]triazolo[1,5-a]pyridin-2-yl]cyclopropanecarboxylate (LEO 39652), a Novel "Dual-Soft" PDE4 Inhibitor for Topical Treatment of Atopic Dermatitis” (J Med Chem, 2020).

What was measured:
[1] = Clearance in human liver microsomes at 0.5 uM incubated for 40 mins in presence of NADPH by LC-MS/MS analysis; type: ADME, Microsome; conditions: read-out: CLH
Summary of the method: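 Human liver microsomes (0.5 mg/mL) with 1 mM NADPH and 0.5 μM test compound, incubated for 40 min. Samples were taken before NADPH and at 5, 10, 20, 40 min, quenched with cold acetonitrile containing internal standard, and analysed by LC-MS/MS. Control incubations in buffer and without NADPH. Apparent clearance was calculated from depletion.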

[2] = Half life in human whole blood at 0.1 uM by LC-MS/MS analysis; type: ADME, tissue-based
[3] = Half life in human keratinocytes at 1 uM by LC-MS/MS analysis; type: ADME, cell-based, Keratinocyte
Summary of the method: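 Plated human epidermal keratinocytes (1 × 10⁴ cells/well) with 1 μM compound in duplicate for up to 24 h; sampled at 0, 1, 2, 4, 24 h, acetonitrile precipitation, LC-MS/MS. Controls in growth medium. Half-life reported.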

[4] = AUC (0 to 24 hrs) in cynomolgus monkey at 30 mg/kg, sc dosed as single administration; type: ADME, organism-based, Macaca fascicularis; parameters: time < 24 hr, route subcutaneous, dose 30 mg/kg; conditions: in vivo
Summary of the method: (§1)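 Single subcutaneous dose of 30 mg/kg.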

[5] = Drug exposure in of Isobutyl 1-[8-Methoxy-5-(1-oxo-3H-isobenzofuran-5-yl)-[1,2,4]-triazolo[1,5-a]pyridin-2-yl]cyclopropanecarboxylate dosed Gottingen mini pig assessed as ratio of drug level to total AUC at 0.5 to 2 mg/kg, iv measured up to 24 hrs by LC-MS/MS analysis; type: ADME, organism-based, Sus scrofa domesticus; conditions: in vivo, BLD = below limit of detection, dose 0.5-2 mg/kg
[6] = Clearance in mini pig hepatocytes at 10 uM by UPLC/TOF-MS analysis; type: ADME, cell-based, Sus scrofa domesticus, Hepatocyte; conditions: read-out: CLH
[7] = Cmax in cynomolgus monkey at 30 mg/kg, sc dosed as single administration; type: ADME, organism-based, Macaca fascicularis; parameters: route subcutaneous, dose 30 mg/kg; conditions: in vivo; summary of the method: as §1
[8] = Drug exposure in human assessed as ratio of drug level to total AUC at 0.25% of Isobutyl 1-[8-Methoxy-5-(1-oxo-3H-isobenzofuran-5-yl)-[1,2,4]-triazolo[1,5-a]pyridin-2-yl]cyclopropanecarboxylate dosed via topical administration in lipid cream; type: ADME, organism-based; conditions: in vivo, topical_or_ocular
[9] = Drug exposure in Isobutyl 1-[8-Methoxy-5-(1-oxo-3H-isobenzofuran-5-yl)-[1,2,4]-triazolo[1,5-a]pyridin-2-yl]cyclopropanecarboxylate dosed cynomolgus monkey assessed as ratio of drug level to total AUC; type: ADME, organism-based, Macaca fascicularis; conditions: in vivo
Summary of the method: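 Blood was drawn at 0.25–24 h after infusion start and 6, 12, 24 h after infusion end into EDTA-K3, then plasma stabilized with ascorbic acid. LC-MS/MS quantification of parent and metabolites; noncompartmental PK.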

[10] = Clearance in human hepatocytes at 10 uM by UPLC/TOF-MS analysis; type: ADME, cell-based, Hepatocyte
[11] = Cmax in human patient with atopic dermatitis at 0.25% dosed topically as lipid cream; type: ADME, organism-based; parameters: dose 0.25 %; conditions: in vivo, topical or ocular
[12] = AUC (0 to 24 hrs) in human patient with atopic dermatitis at 0.25% dosed topically as lipid cream; type: ADME, organism-based; parameters: time < 24 hr, dose 0.25 %; conditions: in vivo, topical or ocular

SMILES	CLint scaled at 0.5 µM [1] [mL/min/kg]	half-life at 0.1 µM [2] [min]	half-life at 1 µM [3] [min]	also measured
COc1ccc(-c2ccc3c(c2)COC3=O)n2nc(C3(C(=O)O[C@@H]4CCOC4)CC3)nc12	101	< 10	> 720	–
COc1ccc(-c2ccc3c(c2)COC3=O)n2nc(C3(C(=O)OCC(C)(C)O)CC3)nc12	66	12	> 720	AUC ([4]; 24 h, BLD = below limit of detection): Bld; Drug uptake [5]: Bld; CLint scaled at 10 µM [6]: > 26 mL/min/kg; Cmax ([7]; BLD = below limit of detection): Bld; Drug uptake ([8]; BLD = below limit of detection): Bld; Drug uptake [9]: 0.1%; CLhep predicted at 10 µM [10]: 16 mL/min/kg
COc1ccc(-c2ccc3c(c2)COC3=O)n2nc(C3(C(=O)OC4CCC4)CC3)nc12	> 200	< 10	> 540	–
COc1ccc(-c2ccc3c(c2)COC3=O)n2nc(C3(C(=O)OC4CCCC4)CC3)nc12	> 200	17	720	–
COc1ccc(-c2cccc(C#N)c2)n2nc(C3(C(=O)OCC(C)C)CC3)nc12	> 200	> 60	> 720	–
COc1ccc(-c2ccc3c(c2)COC3=O)n2nc(C3(C(=O)OC(C)(C)C)CC3)nc12	> 200	11	> 720	–
COc1ccc(-c2ccc3c(c2)COC3=O)n2nc(C3(C(=O)NCC(C)C)CC3)nc12	> 200	< 10	600	–
COC(=O)C1(c2nc3c(OC)ccc(-c4ccc5c(c4)COC5=O)n3n2)CC1	193	< 10	> 720	–
COc1ccc(-c2ccc3c(c2)COC3=O)n2nc(C3(C(=O)OC[C@@H](C)CO)CC3)nc12	64	< 10	> 720	–
COc1ccc(-c2ccc3c(c2)COC3=O)n2nc(C3(C(=O)OC4COC4)CC3)nc12	97	< 10	> 720	–
COC(=O)c1cccc(-c2ccc(OC)c3nc(C4CC4)nn23)c1	> 200	> 60	> 720	–
COc1ccc(-c2ccc3c(c2)COC3=O)n2nc(C3(C(=O)OC(C)C)CC3)nc12	97	11	> 720	–
COC(=O)c1ccc(-c2ccc(OC)c3nc(C4(C(=O)NCC(C)C)CC4)nn23)cc1	> 200	–	540	–
COc1ccc(-c2cccc(C#N)c2)n2nc(C3(CCO)CC3)nc12	16	–	–	–
COC(=O)c1ccc(-c2ccc(OC)c3nc(C4CC4)nn23)cc1	> 200	> 60	> 720	–
COc1ccc(-c2cccc3c2COC3=O)n2nc(C3(C(=O)NCC(C)C)CC3)nc12	95	> 60	> 720	–
COc1ccc(-c2cccc(C#N)c2)n2nc(C3(COC(=O)C(C)C)CC3)nc12	> 200	28	72	–

SMILES	CLint scaled at 0.5 µM [1] [mL/min/kg]	half-life at 0.1 µM [2] [min]	half-life at 1 µM [3] [min]	also measured
CCCCOC(=O)C1(c2nc3c(OC)ccc(-c4ccc5c(c4)COC5=O)n3n2)CC1	> 200	20	600	–
COc1ccc(-c2cccc3c2COC3=O)n2nc(C3CC3)nc12	< 10	15	> 720	–
COc1ccc(-c2cccc(C#N)c2)n2nc(C3(CO)CC3)nc12	< 10	–	–	–
COc1ccc(-c2cccc(C#N)c2)n2nc(C3(CCCO)CC3)nc12	33	–	–	–
COc1ccc(-c2ccc3c(c2)COC3=O)n2nc(C3(C(=O)OC[C@H](C)CO)CC3)nc12	66	< 10	> 720	–
COc1ccc(-c2cccc(C#N)c2)n2nc(C3(CCC(=O)O)CC3)nc12	16	–	–	–
CC[C@H](C)OC(=O)C1(c2nc3c(OC)ccc(-c4ccc5c(c4)COC5=O)n3n2)CC1	> 200	11	> 720	–
COc1ccc(-c2cccc(C#N)c2)n2nc(C3(C(=O)O)CC3)nc12	< 10	–	–	–
CCCOC(=O)C1(c2nc3c(OC)ccc(-c4ccc5c(c4)COC5=O)n3n2)CC1	139	13	> 720	–
COc1ccc(-c2ccc3c(c2)COC3=O)n2nc(C3(C(=O)OC4CCCCC4)CC3)nc12	> 200	23	> 720	–
COc1ccc(-c2ccc3c(c2)COC3=O)n2nc(C3(C(=O)O[C@H]4CCOC4)CC3)nc12	77	< 10	> 720	–
COc1ccc(-c2cccc(C#N)c2)n2nc(C3(CC(=O)O)CC3)nc12	< 10	–	–	–
COc1ccc(-c2ccc3c(c2)COC3=O)n2nc(C3CC3)nc12	64	12	> 720	–
COC(=O)c1cccc(-c2ccc(OC)c3nc(C4(C(=O)NCC(C)C)CC4)nn23)c1	> 200	> 60	> 720	–
COc1ccc(-c2ccc3c(c2)COC3=O)n2nc(C3(C(=O)OC4CCCCCC4)CC3)nc12	> 200	34	222	–
COc1ccc(-c2ccc(C(=O)O)c(CO)c2)n2nc(C3(C(=O)OCC(C)(C)O)CC3)nc12	–	–	–	AUC(0-t) at 24 h [4]: 19.4 ng·h/mL; Drug uptake [5]: Bld; CLint scaled at 10 µM [6]: 13 mL/min/kg; Cmax ([7]; read-out: Cmax): 10.5 ng/mL; Drug uptake [8]: 1%; Cmax [11]: 0.029 ng/mL; AUC(0-t) at 24 h [12]: 0.27 ng·h/mL; Drug uptake [9]: 1%; CLhep predicted at 10 µM [10]: 7.1 mL/min/kg
CCOC(=O)C1(c2nc3c(OC)ccc(-c4ccc5c(c4)COC5=O)n3n2)CC1	140	11	> 720	–
